Results published in ChEMBL document CHEMBL3861988, “Discovery of Selective Inhibitors Targeting Acetylcholinesterase 1 from Disease-Transmitting Mosquitoes” (J Med Chem, 2016).

Legend:
[1] = Inhibition of Aedes aegypti recombinant AChE1 expressed in baculovirus infected insect Sf9 cells using acetylthiocholine iodide as substrate measured over 60 secs by Ellman assay
Outline: (§1)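 Dose-response Ellman assay on recombinant enzyme in 0.1 M phosphate pH 7.4 with 0.2 mM DTNB and 1 mM acetylthiocholine iodide. At least eight inhibitor concentrations were used, up to 1 mM, diluted from 100 mM DMSO stocks. Run manually at 30 °C with A412 read over 60 s. Activity is relative to uninhibited wells. IC50 was obtained by non-linear log[inhibitor] fitting from 2 replicates.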

Acetylcholinesterase [2] = biological target: Acetylcholinesterase (Homo sapiens, UniProt P22303); test: Inhibition of human recombinant AChE using acetylthiocholine iodide as substrate measured over 60 secs by Ellman assay; outline: as §1
[3] = Inhibition of Aedes aegypti recombinant AChE1 expressed in baculovirus infected insect Sf9 cells at 50 uM using acetylthiocholine iodide as substrate measured over 60 secs by Ellman assay relative to control
Outline: (§2)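 Single-concentration HTS with secreted, non-purified Sf-9-expressed mosquito AChE1 in growth medium. Assay in 0.1 M phosphate buffer pH 7.4 with 0.2 mM DTNB and 1 mM acetylthiocholine iodide. Compounds were tested at a final 50 µM from DMSO stocks. The A412 slope was read over 60 s. Activity was expressed relative to the mean of eight uninhibited control wells per plate.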

[4] = Selectivity ratio of IC50 for human recombinant AChE to IC50 for Aedes aegypti recombinant AChE1
Acetylcholinesterase [5] = biological target: Acetylcholinesterase (Anopheles gambiae, UniProt Q869C3); test: Inhibition of Anopheles gambiae recombinant AChE1 expressed in baculovirus infected insect Sf9 cells using acetylthiocholine iodide as substrate measured over 60 secs by Ellman assay; outline: as §1
[6] = Selectivity ratio of IC50 for human recombinant AChE to IC50 for Anopheles gambiae recombinant AChE1
[7] = biological target: Acetylcholinesterase (Anopheles gambiae) (UniProt Q869C3); test: Inhibition of Anopheles gambiae recombinant AChE1 expressed in baculovirus infected insect Sf9 cells at 50 uM using acetylthiocholine iodide as substrate measured over 60 secs by Ellman assay relative to control; outline: as §2
Acetylcholinesterase [8] = biological target: Acetylcholinesterase (Anopheles gambiae, UniProt Q869C3, G122S); test: Inhibition of Anopheles gambiae recombinant AChE1 G122S mutant using acetylthiocholine iodide as substrate by Ellman assay; outline: as §1
Acetylcholinesterase [9] = biological target: T1, Acetylcholinesterase (Mus musculus, UniProt P21836); test: Inhibition of mouse recombinant AChE using acetylthiocholine iodide as substrate measured over 60 secs by Ellman assay
T1 sequence (P21836 whole entry): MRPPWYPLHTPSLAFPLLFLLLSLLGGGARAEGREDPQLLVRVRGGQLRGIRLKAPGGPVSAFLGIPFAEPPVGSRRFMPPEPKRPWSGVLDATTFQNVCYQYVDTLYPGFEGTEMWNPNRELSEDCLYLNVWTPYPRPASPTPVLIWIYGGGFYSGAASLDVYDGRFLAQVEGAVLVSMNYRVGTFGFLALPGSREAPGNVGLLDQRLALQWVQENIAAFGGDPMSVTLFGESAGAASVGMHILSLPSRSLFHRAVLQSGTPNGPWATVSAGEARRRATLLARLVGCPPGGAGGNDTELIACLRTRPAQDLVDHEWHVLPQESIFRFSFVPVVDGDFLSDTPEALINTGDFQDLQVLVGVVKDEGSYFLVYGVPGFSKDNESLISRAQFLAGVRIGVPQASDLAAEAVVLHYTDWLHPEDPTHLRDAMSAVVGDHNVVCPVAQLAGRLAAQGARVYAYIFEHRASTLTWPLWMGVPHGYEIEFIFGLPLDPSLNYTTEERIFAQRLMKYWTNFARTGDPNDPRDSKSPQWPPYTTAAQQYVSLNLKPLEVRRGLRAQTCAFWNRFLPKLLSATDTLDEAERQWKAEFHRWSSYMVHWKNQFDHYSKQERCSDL

Row | Structure (SMILES) | IC50 [1] [µM] | IC50 (Acetylcholinesterase [2]) [µM] | inhibition [3] [%] | Ratio IC50 [4] | IC50 (Acetylcholinesterase [5]) [µM] | Ratio IC50 [6] | inhibition [7] [%] | IC50 (Acetylcholinesterase [8]) [µM] | IC50 (Acetylcholinesterase [9]) [µM]
1 | CCSc1nc2sc3c(c2c(=O)n1-c1ccccc1)CCN(Cc1ccccc1)C3 | 8.8 | 5.1 | 93 | 0.6 | 8.3 | 0.6 | 94 | – | –
2 | COc1ccc(CN2CC=C(c3ccc(F)cc3)CC2)cc1OCc1ccccc1 | > 100 | > 200 | 90 | – | > 100 | – | 86 | – | –
3 | c1ccc(COc2ccc(CN3CCc4ccccc4C3)cc2)cc1 | – | > 200 | 80 | > 67 | 2.9 | > 67 | 41 | – | –
4 | O=S(=O)(NCCSc1nnc(-c2ccco2)n1-c1ccccc1)c1ccccc1 | > 1000 | > 1000 | 82 | – | > 1000 | – | 76 | – | –
5 | O=C(COc1ccc(Cl)cc1Cl)Nc1ccc(CN2CCCCC2)cc1 | 0.44 | – | 91 | – | 0.26 | – | 93 | 1.2 | –
6 | CCN1CCN(C2CCN(C(=O)COc3ccc(-c4ccccc4)cc3)CC2)CC1 | 0.22 | 31 | 76 | – | 0.21 | – | 92 | 1.3 | 18
7 | O=C(COc1ccccc1)N1CCN(C2CCN(Cc3ccccc3)CC2)CC1 | 19 | 43 | 18 | 2 | 21 | 2 | 24 | – | –
8 | CCOc1ccc(-n2c(SCc3nc(-c4ccccc4C)no3)nnc2-c2ccccc2)cc1 | > 1000 | > 1000 | 1 | – | > 1000 | – | 63 | – | –
9 | Fc1ccccc1COc1ccccc1CNCCN1CCOCC1 | > 500 | > 500 | 38 | – | > 500 | – | 23 | – | –
10 | O=C(c1ccccc1F)N1CCN(C2CCN(Cc3ccccc3)CC2)CC1 | 12 | > 200 | 33 | > 12 | 17 | > 12 | 32 | – | –
